Experimental data published in ChEMBL document CHEMBL5705900, “PF-06463922 is a potent and selective next-generation ROS1/ALK inhibitor capable of blocking crizotinib-resistant ROS1 mutations” (Proc Natl Acad Sci U S A, 2015).
Calls of active or inactive are those of the source. The calls are words filed in the database; no cut-off is given here.

Experiments:
[1] = system: Proto-oncogene tyrosine-protein kinase ROS (Homo sapiens), P08922 [L2026M]; experiment: Inhibition of recombinant human ROS1 L2026M mutant in presence of ATP by microfluidic mobility shift assay; details: dose 0.001-1000 nM
Proto-oncogene tyrosine-protein kinase ROS (Homo sapiens), P08922 [L2026M], sequence (P08922 whole entry L2026M): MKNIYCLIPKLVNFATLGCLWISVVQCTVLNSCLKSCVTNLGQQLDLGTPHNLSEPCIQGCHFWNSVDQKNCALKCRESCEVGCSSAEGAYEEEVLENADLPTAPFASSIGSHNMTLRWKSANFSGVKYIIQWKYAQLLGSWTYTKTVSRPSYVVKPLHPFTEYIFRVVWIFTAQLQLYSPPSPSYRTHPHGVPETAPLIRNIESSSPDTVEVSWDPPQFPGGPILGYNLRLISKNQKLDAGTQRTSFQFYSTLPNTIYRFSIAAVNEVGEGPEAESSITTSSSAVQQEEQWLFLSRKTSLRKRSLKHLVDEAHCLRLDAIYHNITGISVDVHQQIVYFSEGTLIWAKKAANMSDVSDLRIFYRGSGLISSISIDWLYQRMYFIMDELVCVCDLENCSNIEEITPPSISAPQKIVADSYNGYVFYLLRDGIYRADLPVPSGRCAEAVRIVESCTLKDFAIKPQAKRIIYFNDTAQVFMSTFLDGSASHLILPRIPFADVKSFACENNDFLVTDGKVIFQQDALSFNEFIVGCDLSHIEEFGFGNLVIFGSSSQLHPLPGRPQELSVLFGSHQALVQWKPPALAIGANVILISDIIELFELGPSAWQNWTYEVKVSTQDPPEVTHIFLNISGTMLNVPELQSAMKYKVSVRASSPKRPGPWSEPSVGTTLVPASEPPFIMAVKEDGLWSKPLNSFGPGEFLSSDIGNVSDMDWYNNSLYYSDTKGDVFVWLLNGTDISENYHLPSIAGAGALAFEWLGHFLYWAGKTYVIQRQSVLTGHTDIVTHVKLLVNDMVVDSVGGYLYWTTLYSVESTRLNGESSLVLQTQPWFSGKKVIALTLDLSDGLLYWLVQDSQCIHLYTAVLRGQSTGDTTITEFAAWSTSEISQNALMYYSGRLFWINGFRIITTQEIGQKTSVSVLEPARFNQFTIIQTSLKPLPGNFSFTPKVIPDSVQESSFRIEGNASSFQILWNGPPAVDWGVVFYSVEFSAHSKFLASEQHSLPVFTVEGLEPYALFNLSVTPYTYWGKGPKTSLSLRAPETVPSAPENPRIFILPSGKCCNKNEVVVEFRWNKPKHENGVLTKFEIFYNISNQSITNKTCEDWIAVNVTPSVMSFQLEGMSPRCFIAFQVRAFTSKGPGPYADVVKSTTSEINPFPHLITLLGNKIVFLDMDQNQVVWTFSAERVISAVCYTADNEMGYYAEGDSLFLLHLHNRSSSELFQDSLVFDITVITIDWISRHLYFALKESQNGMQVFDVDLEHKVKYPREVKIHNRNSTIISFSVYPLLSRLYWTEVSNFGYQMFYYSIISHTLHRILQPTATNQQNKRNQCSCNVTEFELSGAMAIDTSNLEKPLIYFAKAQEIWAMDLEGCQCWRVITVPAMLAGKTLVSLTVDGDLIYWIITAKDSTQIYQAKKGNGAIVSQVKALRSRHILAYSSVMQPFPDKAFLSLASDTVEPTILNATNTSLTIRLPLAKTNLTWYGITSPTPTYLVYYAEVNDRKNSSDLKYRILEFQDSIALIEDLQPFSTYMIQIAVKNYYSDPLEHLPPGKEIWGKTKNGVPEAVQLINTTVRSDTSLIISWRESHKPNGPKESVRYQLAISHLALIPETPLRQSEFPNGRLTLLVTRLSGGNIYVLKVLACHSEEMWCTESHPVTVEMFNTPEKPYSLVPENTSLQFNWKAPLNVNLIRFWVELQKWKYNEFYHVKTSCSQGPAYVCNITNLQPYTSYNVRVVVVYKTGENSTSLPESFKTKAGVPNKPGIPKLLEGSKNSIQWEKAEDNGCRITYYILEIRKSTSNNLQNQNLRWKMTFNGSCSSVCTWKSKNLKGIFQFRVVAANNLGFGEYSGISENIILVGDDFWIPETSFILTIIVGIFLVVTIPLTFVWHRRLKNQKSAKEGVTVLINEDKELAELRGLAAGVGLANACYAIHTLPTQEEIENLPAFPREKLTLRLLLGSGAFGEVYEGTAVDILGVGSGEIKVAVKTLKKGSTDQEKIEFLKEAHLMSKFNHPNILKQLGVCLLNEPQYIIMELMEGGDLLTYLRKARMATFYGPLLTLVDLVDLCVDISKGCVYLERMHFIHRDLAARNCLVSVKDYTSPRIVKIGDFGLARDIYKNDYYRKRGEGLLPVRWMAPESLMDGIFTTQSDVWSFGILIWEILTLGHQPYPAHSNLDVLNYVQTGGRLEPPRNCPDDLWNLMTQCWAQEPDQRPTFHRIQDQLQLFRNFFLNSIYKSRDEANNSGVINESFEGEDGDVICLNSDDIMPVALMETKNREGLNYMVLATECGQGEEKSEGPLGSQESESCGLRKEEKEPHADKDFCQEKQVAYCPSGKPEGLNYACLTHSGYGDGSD

[2] = target: T1, Proto-oncogene tyrosine-protein kinase ROS (Homo sapiens, UniProt P08922); experiment: Inhibition of recombinant human ROS1 in presence of ATP by microfluidic mobility shift assay; details: dose 0.001-1000 nM
T1 sequence (P08922 whole entry): as the sequence (P08922 whole entry L2026M) above, with M2026L counted along it

[3] = system: Proto-oncogene tyrosine-protein kinase ROS (Homo sapiens), P08922 [G2032R]; experiment: Inhibition of recombinant human ROS1 G2032R mutant in presence of ATP by microfluidic mobility shift assay; details: dose 0.001-1000 nM
Proto-oncogene tyrosine-protein kinase ROS (Homo sapiens), P08922 [G2032R], sequence (P08922 whole entry G2032R): as the sequence (P08922 whole entry L2026M) above, with M2026L, G2032R counted along it

[4] = target: T2, H-2 class II histocompatibility antigen gamma chain/Proto-oncogene tyrosine-protein kinase ROS (Mus musculus, UniProt Q78DX7); experiment: Inhibition of CD74-ROS1 expressed in mouse BaF3 cells assessed as inhibition of phosphorylated ROS1 incubated for 1 hr by ELISA analysis; assay type: cell-based
T2 sequence (Q78DX7 whole entry): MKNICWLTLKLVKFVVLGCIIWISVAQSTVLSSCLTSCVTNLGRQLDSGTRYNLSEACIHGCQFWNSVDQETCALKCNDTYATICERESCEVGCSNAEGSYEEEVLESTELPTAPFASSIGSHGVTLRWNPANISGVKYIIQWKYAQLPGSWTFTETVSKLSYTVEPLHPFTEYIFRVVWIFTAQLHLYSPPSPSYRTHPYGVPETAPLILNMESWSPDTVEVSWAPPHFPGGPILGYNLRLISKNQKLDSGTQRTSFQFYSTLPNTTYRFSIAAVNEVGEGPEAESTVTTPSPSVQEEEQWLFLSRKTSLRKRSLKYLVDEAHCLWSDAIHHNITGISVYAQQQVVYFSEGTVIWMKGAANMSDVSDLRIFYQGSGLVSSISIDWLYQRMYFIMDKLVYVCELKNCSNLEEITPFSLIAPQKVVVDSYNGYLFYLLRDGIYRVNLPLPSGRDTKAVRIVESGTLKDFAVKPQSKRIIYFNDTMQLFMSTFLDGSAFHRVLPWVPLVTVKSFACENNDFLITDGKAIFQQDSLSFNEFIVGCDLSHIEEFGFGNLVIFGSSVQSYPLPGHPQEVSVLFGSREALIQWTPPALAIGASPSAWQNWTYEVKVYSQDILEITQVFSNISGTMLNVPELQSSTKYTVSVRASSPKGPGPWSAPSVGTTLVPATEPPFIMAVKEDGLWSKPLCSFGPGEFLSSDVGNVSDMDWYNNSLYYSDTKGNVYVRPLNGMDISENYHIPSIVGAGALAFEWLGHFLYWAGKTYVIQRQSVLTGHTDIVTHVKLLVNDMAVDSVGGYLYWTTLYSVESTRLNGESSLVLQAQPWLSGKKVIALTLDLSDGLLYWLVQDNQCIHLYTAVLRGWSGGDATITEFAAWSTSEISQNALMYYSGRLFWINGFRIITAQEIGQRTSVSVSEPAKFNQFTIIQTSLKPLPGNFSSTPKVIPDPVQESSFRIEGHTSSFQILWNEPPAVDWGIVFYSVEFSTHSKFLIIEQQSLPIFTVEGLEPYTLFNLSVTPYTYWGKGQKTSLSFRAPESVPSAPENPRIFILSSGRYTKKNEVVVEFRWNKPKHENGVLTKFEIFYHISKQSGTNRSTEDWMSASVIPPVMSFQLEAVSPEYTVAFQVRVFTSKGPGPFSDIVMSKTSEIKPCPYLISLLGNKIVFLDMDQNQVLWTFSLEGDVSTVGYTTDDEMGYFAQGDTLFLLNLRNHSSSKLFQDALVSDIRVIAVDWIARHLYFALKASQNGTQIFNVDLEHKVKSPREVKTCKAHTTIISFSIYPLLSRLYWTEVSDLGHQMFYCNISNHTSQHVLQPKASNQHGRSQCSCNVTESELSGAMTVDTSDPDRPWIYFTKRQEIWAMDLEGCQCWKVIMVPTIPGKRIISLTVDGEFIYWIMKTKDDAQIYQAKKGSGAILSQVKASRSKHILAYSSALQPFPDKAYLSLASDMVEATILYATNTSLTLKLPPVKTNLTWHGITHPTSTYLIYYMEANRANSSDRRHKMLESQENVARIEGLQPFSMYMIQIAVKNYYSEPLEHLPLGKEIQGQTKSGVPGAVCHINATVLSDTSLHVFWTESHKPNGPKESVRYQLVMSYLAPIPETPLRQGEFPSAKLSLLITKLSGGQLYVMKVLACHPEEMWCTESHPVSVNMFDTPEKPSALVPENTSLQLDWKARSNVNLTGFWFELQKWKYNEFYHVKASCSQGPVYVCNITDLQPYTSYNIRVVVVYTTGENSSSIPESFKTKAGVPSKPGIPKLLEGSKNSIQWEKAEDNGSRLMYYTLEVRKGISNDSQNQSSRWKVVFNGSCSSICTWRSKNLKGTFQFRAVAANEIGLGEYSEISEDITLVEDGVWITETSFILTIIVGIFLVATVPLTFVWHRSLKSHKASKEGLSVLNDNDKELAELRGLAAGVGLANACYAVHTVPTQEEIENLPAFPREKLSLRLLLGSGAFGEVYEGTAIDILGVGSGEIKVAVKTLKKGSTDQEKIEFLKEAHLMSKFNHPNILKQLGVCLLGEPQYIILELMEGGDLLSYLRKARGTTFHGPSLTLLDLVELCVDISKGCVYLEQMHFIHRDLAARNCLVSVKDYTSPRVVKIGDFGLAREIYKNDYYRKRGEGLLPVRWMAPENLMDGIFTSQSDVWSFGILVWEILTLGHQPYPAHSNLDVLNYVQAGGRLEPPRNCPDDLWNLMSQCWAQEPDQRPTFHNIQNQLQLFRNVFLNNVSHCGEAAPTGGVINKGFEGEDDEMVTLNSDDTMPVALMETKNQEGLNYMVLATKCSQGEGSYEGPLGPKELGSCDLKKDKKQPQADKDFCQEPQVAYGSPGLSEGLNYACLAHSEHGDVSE
T2 sequence (P04441 whole entry, further chain): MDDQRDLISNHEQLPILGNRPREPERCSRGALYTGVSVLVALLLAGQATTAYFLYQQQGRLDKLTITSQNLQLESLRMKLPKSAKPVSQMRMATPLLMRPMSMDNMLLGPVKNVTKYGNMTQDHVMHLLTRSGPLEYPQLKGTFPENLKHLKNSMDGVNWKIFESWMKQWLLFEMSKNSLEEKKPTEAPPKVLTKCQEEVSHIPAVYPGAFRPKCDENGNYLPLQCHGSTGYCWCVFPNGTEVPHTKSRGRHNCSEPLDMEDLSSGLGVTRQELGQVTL
Method in brief: (§1)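 Cells seeded in growth medium with 0.5% serum and incubated overnight; compounds diluted in serum-free medium, added for 1 h, then medium aspirated. Lysates assayed for phospho-ROS1 (Tyr2274) by sandwich ELISA. IC50 from four-parameter concentration-response curve fit. Engineered lines made by retroviral transduction (pMSCV) with puromycin or hygromycin selection for 5 d.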

[5] = Inhibition of CD74-ROS1 G2032R mutant expressed in mouse BaF3 cells assessed as inhibition of phosphorylated ROS1 incubated for 1 hr by ELISA analysis; assay type: cell-based; details: BaF3, 1 h
Method in brief: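 BaF3 cells retrovirally engineered to express CD74-ROS1 G2032R, seeded in growth medium with 0.5% serum overnight. Compounds diluted in serum-free medium, added for 1 h, then aspirated. Lysates assayed for phospho-ROS1 (Tyr2274) by sandwich ELISA; IC50 from four-parameter concentration-response curve fit.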

[6] = target: T2, H-2 class II histocompatibility antigen gamma chain/Proto-oncogene tyrosine-protein kinase ROS; experiment: Inhibition of CD74-ROS1 expressed in mouse NIH3T3 cells assessed as inhibition of phosphorylated ROS1 incubated for 1 hr by ELISA analysis; assay type: cell-based; method in brief: as §1
[7] = target: T3, Golgi-associated PDZ and coiled-coil motif-containing protein/Proto-oncogene tyrosine-protein kinase ROS (Mus musculus, UniProt Q78DX7); experiment: Inhibition of FIG-ROS1 short isoform fusion protein expressed in mouse NIH3T3 cells assessed as inhibition of phosphorylated ROS1 incubated for 1 hr by ELISA analysis; assay type: cell-based; method in brief: as §1
T3 sequence (Q78DX7 whole entry, other chains not shown, the tested form may be a part, canonical isoform): as the sequence (Q78DX7 whole entry) above

[8] = target: T3, Golgi-associated PDZ and coiled-coil motif-containing protein/Proto-oncogene tyrosine-protein kinase ROS; experiment: Inhibition of FIG-ROS1 long isoform fusion protein expressed in mouse NIH3T3 cells assessed as inhibition of phosphorylated ROS1 incubated for 1 hr by ELISA analysis; assay type: cell-based; method in brief: as §1
HCC78 [9] = experiment: Antiproliferative activity against human HCC78 cells harboring SLC34A2-ROS1 fusion protein assessed as reduction in cell viability incubated for 72 hrs by CellTiter-Glo assay; assay type: functional, cell-based; details: HCC78, 72 h
Method in brief: (§2)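 HCC78 NSCLC cells seeded in growth medium with 10% FBS, cultured overnight at 37 °C, then exposed to serial compound dilutions for 72 h at 37 °C. Relative cell number read by CellTiter-Glo luminescence; IC50 from four-parameter concentration-response curve fit.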

BaF3 [10] = experiment: Antiproliferative activity against mouse BaF3 cells harboring CD74-ROS1 G2032R mutant assessed as reduction in cell viability incubated for 72 hrs by CellTiter-Glo assay; assay type: functional, cell-based; details: BaF3, 72 h
Method in brief: (§3)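 BaF3 cells engineered by pMSCV retroviral transduction (puromycin or hygromycin selection, 5 d, pooled populations) with CD74-ROS1 fusion variants. Seeded in growth medium with 10% FBS overnight at 37 °C, then serial compound dilutions for 72 h at 37 °C. CellTiter-Glo for relative cell number; IC50 by four-parameter curve fit.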

BaF3 [11] = experiment: Antiproliferative activity against mouse BaF3 cells harboring CD74-ROS1 L2026M mutant assessed as reduction in cell viability incubated for 72 hrs by CellTiter-Glo assay; assay type: functional, cell-based; details: BaF3, 72 h; method in brief: as §3
HCC78 [12] = experiment: Antiproliferative activity against human HCC78 cells assessed as reduction in cell viability incubated for 72 hrs by CellTiter-Glo assay; assay type: functional, cell-based; details: HCC78, 72 h; method in brief: as §2
BaF3 [13] = experiment: cells; details: Mus musculus, BaF3, 72 h
[14] = Inhibition of CD74-ROS1 L2026M mutant expressed in mouse BaF3 cells assessed as inhibition of phosphorylated ROS1 incubated for 1 hr by ELISA analysis; assay type: cell-based; details: BaF3, 1 h
[15] = target: T1, Proto-oncogene tyrosine-protein kinase ROS; experiment: Binding affinity to recombinant human ROS1 assessed as inhibition constant in presence of ATP by microfluidic mobility shift assay
SLC34A2-ROS1 = SLC34A2-ROS1 (Homo sapiens, UniProt P08922); experiment: Inhibition of SLC34A2-ROS1 fusion protein expressed in human HCC78 cells assessed as inhibition of phosphorylated ROS1 incubated for 1 hr by ELISA analysis; assay type: cell-based
[16] = target: Proto-oncogene tyrosine-protein kinase ROS (Homo sapiens, UniProt P08922, L2026M); experiment: Binding affinity to recombinant human ROS1 L2026M mutant assessed as inhibition constant in presence of ATP by microfluidic mobility shift assay
[17] = system: Proto-oncogene tyrosine-protein kinase ROS (Homo sapiens), P08922 [G2032R]; experiment: Binding affinity to recombinant human ROS1 G2032R mutant assessed as inhibition constant in presence of ATP by microfluidic mobility shift assay

| inhibition [1] | inhibition [2] | inhibition [3] | IC50 [4] | IC50 [5] | IC50 [6] | IC50 [7] | IC50 [8] | IC50 (HCC78 [9]) | IC50 (BaF3 [10]) | IC50 (BaF3 [11]) | IC50 (HCC78 [12]) | IC50 (BaF3 [13]) | IC50 [14] | Ki [15] | IC50 (SLC34A2-ROS1) | Ki [16] | Kis [17] | Structure (SMILES) |
| --- | --- | --- | --- | --- | --- | --- | --- | --- | --- | --- | --- | --- | --- | --- | --- | --- | --- | --- |
| Dose-Dependent Effect | Dose-Dependent Effect | Dose-Dependent Effect | 3.9 nM | > 5000 nM | 11 nM | 60 nM | 41 nM | 21 nM | > 2000 nM | 259 nM | 47 nM | 18 nM | – | – | – | – | – | C[C@@H](Oc1cc(-c2cnn(C3CCNCC3)c2)cnc1N)c1c(Cl)ccc(F)c1Cl [CRIZOTINIB] |
| Dose-Dependent Effect | Dose-Dependent Effect | Dose-Dependent Effect | 71 nM | > 2000 nM | 341 nM | 488 nM | 304 nM | 506 nM | > 2000 nM | 60 nM | 226 nM | 44 nM | 70 nM | – | – | – | – | Cc1cc(Nc2ncc(Cl)c(Nc3ccccc3S(=O)(=O)C(C)C)n2)c(OC(C)C)cc1C1CCNCC1 [CERITINIB] |
| – | – | – | 1.5 nM | 6.4 nM | – | – | – | – | 1.3 nM | 1.1 nM | – | 2.3 nM | 1.4 nM | – | – | – | – | COc1cc2nccc(Oc3ccc(NC(=O)C4(C(=O)Nc5ccc(F)cc5)CC4)cc3)c2cc1OC [CABOZANTINIB] |
| Dose-Dependent Effect | Dose-Dependent Effect | inactive | > 10000 nM | > 10000 nM | > 5000 nM | > 5000 nM | > 5000 nM | > 10000 nM | > 2000 nM | > 2000 nM | > 1000 nM | > 2000 nM | > 10000 nM | 2400 nM | > 1000 nM | 2000 nM | > 3000 nM | CCc1cc2c(cc1N1CCC(N3CCOCC3)CC1)C(C)(C)c1[nH]c3cc(C#N)ccc3c1C2=O [ALECTINIB] |
| Dose-Dependent Effect | Dose-Dependent Effect | Dose-Dependent Effect | 3.8 nM | 88 nM | 5.47 nM | 6.1 nM | 5.6 nM | 19 nM | 69 nM | 8.6 nM | 21 nM | 11 nM | – | – | – | – | – | COc1cc2c(Oc3ccc(NC(=O)C4(C(=O)Nc5ccc(F)cc5)CC4)cc3F)ccnc2cc1OCCCN1CCOCC1 [FORETINIB] |
